Drawing on ChEMBL document CHEMBL1144538, “Synthesis and pharmacological evaluation of some 3-phenyl-2-substituted-3H-quinazolin-4-one as analgesic, anti-inflammatory agents” (2007), this text covers Activity for four molecules.

Each structure is given as a SMILES string.

Assay type in all cases: functional
Assay [1] deals with Mus musculus. Briefly: Analgesic activity in Wistar Albino mouse at 10 mg/kg, po after 3 hrs by tail-flick technique. The essentials: (§1)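 Tail-flick in Wistar albino mice (25–35 g, either sex, randomly selected), compound given orally as suspension in 1% carboxymethyl cellulose; six animals per group. Reaction time read before dosing and after dosing, cut-off 10 s. Percent analgesic activity = (T2 − T1)/(10 − T1) × 100, T1/T2 being pre/post reaction times; mean of n = 6, one-way ANOVA versus control.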

Assay [2] relates to Mus musculus. Briefly: Analgesic activity in Wistar Albino mouse at 20 mg/kg, po after 30 mins by tail-flick technique. The method in brief:
as §1

Assay [3] relates to Mus musculus. Briefly: Analgesic activity in Wistar Albino mouse at 20 mg/kg, po after 1 hr by tail-flick technique. The essentials: as §1
Assay [4] relates to Mus musculus. Kind of assay: Analgesic activity in Wistar Albino mouse at 20 mg/kg, po after 2 hrs by tail-flick technique. The method in brief: as §1
Assay [5] deals with Mus musculus. Kind of assay: Analgesic activity in Wistar Albino mouse at 20 mg/kg, po after 3 hrs by tail-flick technique. The essentials:
as §1

Assay [6] concerns Rattus norvegicus. Briefly: Anti-inflammatory activity against Carrageenan-induced paw oedema rat model at 10 mg/kg after 30 mins. The essentials:
(§2)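 Rat carrageenan paw oedema; compound dosed orally as suspension in 1% carboxymethyl cellulose, six rats per group. Paw volume by mercury displacement plethysmography immediately before and at the stated time after carrageenan injection. Percent oedema inhibition computed from pre/post paw volumes of treated versus vehicle-control rats; one-way ANOVA versus control.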

For assay [7], the system named is Rattus norvegicus. Briefly: Anti-inflammatory activity against Carrageenan-induced paw oedema rat model at 10 mg/kg after 1 hr. The method in brief:
as §2
(The carrageenan paw model is a standard test of acute inflammation.)

The subject of assay [8] is Rattus norvegicus. Briefly: Anti-inflammatory activity against Carrageenan-induced paw oedema rat model at 10 mg/kg after 2 hrs. The method in brief:
as §2

The test system of assay [9] is Rattus norvegicus. Briefly: Anti-inflammatory activity against Carrageenan-induced paw oedema rat model at 10 mg/kg after 3 hrs. The method in brief:
as §2

In assay [10] the test system is Rattus norvegicus. Kind of assay: Anti-inflammatory activity against Carrageenan-induced paw oedema rat model at 20 mg/kg after 30 min. The essentials: as §2
The subject of assay [11] is Rattus norvegicus. Kind of assay: Anti-inflammatory activity against Carrageenan-induced paw oedema rat model at 20 mg/kg after 1 hr. The method in brief:
as §2

The subject of assay [12] is Rattus norvegicus. Kind of assay: Anti-inflammatory activity against Carrageenan-induced paw oedema rat model at 20 mg/kg after 2 hrs. The method in brief:
as §2

Assay [13] concerns Rattus norvegicus. Briefly: Anti-inflammatory activity against Carrageenan-induced paw oedema rat model at 20 mg/kg after 3 hrs. The essentials:
as §2

Assay [14] concerns Mus musculus. Briefly: Analgesic activity in Wistar Albino mouse at 10 mg/kg, po after 30 mins by tail-flick technique. The essentials:
as §1

Assay [15] has as its system Mus musculus. Kind of assay: Analgesic activity in Wistar Albino mouse at 10 mg/kg, po after 1 hr by tail-flick technique. The method in brief:
as §1

In assay [16] the test system is Mus musculus. Kind of assay: Analgesic activity in Wistar Albino mouse at 10 mg/kg, po after 2 hrs by tail-flick technique. The essentials: as §1

For the molecule `O=c1c2ccccc2nc(N/N=C\c2ccc(Cl)cc2)n1-c1ccccc1`, the Activity came to 27% in assay [1]; 40% in assay [2]; 45% in assay [3]; 48% in [4]; 35% in assay [5]; 26% in [6]. In addition, the Activity in assay [7] is recorded as 28%; in assay [8], 30%; in assay [9] it was 23%; in assay [10] it was 29%; in assay [11], 32%; in assay [12], 37%. Moreover, the Activity in assay [13] is listed as 25%; in assay [14], 32%; in assay [15], 34%; in [16], 42%.

Take `COc1ccc(/C=N\Nc2nc3ccccc3c(=O)n2-c2ccccc2)cc1`: the Activity in assay [1] was determined as 30%; in assay [2] it was 42%; in assay [3] it was 49%; in assay [4], 50%; in [5] it was 29%; in assay [6], 28%. Besides, the Activity is given as 30% in assay [7]; 32% in assay [8]; 24% in assay [9]; 33% in [10]; 37% in [11]; 37% in [12]. Further, the Activity in assay [13] amounted to 30%; in assay [14], 38%; in assay [15], 42%; in assay [16], 43%.

For the molecule `O=C(O)Cc1ccccc1Nc1c(Cl)cccc1Cl` [DICLOFENAC], the Activity in [1] was found to be 33%; in [2], 46%; in assay [3] it was 55%; in assay [4], 62%; in assay [5], 39%; in assay [6] it was 32%. Moreover, the Activity was 38% in [7]; 39% in assay [8]; 33% in assay [9]; 45% in assay [10]; 52% in assay [11]; 60% in assay [12]. For the same molecule, the Activity in assay [13] stood at 42%; in [14], 37%; in assay [15], 43%; in assay [16] it was 45%.

Regarding `C/C(=N\Nc1nc2ccccc2c(=O)n1-c1ccccc1)c1ccccc1`, the Activity in [1] is reported as 29%; in assay [2] it was 50%; in assay [3], 53%; in [4] it was 57%; in assay [5] it was 36%; in assay [6], 31%. Besides, the Activity in assay [7] is given as 35%; in assay [8] it was 38%; in assay [9], 29%; in [10], 38%; in [11], 42%; in assay [12] it was 46%. Also, the Activity in [13] is recorded as 33%; in assay [14], 38%; in assay [15] it was 43%; in [16], 43%.
